IC50 and MIC50 data for 25 compounds are collected here from ChEMBL document CHEMBL1795219, “4-alkoxy-3-arylfuran-2(5H)-ones as inhibitors of tyrosyl-tRNA synthetase: synthesis, molecular docking and antibacterial evaluation” (Bioorg Med Chem, 2011).

Structures are written as SMILES. In brackets after ≈: the same amount, converted by molar mass.

By IC50 is commonly meant the concentration at which inhibition is half-maximal. As usually defined, the MIC50 is the lowest concentration that inhibits either 50% of growth or 50% of the strains tested, depending on the study.

Tested on in one test: not listed separately
The test can be described thus: Inhibition of Staphylococcus aureus TyrRS expressed in Escherichia coli using L-[ring-3,5-3H] tyrosine preincubated for 10 mins by scintillation counting.
Conditions: not given
In short, it runs like this:
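Aminoacylation assay with purified TyrRS (0.2 nM). Enzyme preincubated with a range of inhibitor concentrations for 10 min at room temperature, then prewarmed mix added at 37 °C. Final mix: 100 mM Tris/Cl pH 7.9, 50 mM KCl, 16 mM MgCl2, 5 mM ATP, 3 mM DTT, 4 mg/ml E. coli MRE600 tRNA, 10 uM tritiated L-tyrosine. Stopped at intervals in ice-cold 7% TCA, filtered, scintillation counted. Rate linear, under 50% tRNA acylation. IC50 is the concentration halving activity.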
`O=C1OCC(OCCN2CCOCC2)=C1c1cccc(O)c1` had an IC50 of 25.6 µM.
Compound `O=C1OCC(OCCN2CCCCC2)=C1c1ccc(F)c(F)c1` came in with an IC50 of more than 100 µM.
Turning to `COc1ccc(C2=C(OCCN3CCN(C)CC3)COC2=O)cc1OC`, the IC50 is more than 100 µM.
`O=C1OCC(OCCN2CCOCC2)=C1c1ccc(O)cc1` returned an IC50 of 0.1 µM.
For the compound `O=C1OCC(OCCN2CCOCC2)=C1c1ccc(Cl)cc1`, the IC50 was found to be 0.62 µM.
As for `O=C1OCC(OCCNCc2ccccc2)=C1c1ccccc1`, the half-inhibitory concentration (IC50) was more than 100 µM.
On to `COc1ccc(C2=C(OCCNC3CCCCC3)COC2=O)cc1OC`, for which the IC50 was more than 100 µM.
`CN1CCN(CCOC2=C(c3ccc(Cl)c(Cl)c3)C(=O)OC2)CC1` registered an IC50 of more than 100 µM.
In turn, `COc1ccc(C2=C(OCCN3CCCCC3)COC2=O)cc1OC` came in with a 50% inhibitory concentration (IC50) of more than 100 µM.
Turning to `O=C1OCC(OCCN2CCCCC2)=C1c1ccccc1`, 53.6 µM corresponded to half-maximal inhibition (IC50).
As for `O=C1OCC(OCCN2CCOCC2)=C1c1ccc(Br)cc1`, the IC50 was 2.4 µM.
The compound `O=C1OCC(OCCN2CCOCC2)=C1c1cccc(Cl)c1` registered a half-inhibitory concentration (IC50) of 20.5 µM.
The same measure, in the same setting: as for `CN1CCN(CCOC2=C(c3ccccc3)C(=O)OC2)CC1`, the figure is 8.6 µM; as for `CCCNCCOC1=C(c2ccccc2)C(=O)OC1`, 29.1 µM.
`O=C1OCC(OCCN2CCOCC2)=C1c1cccc(Br)c1` showed an IC50 of 24.3 µM. This IC50 and that of the compound before are within 1.5-fold of each other.
Same read-out and setting: next, `O=C1OCC(OCCNNc2ccc([N+](=O)[O-])cc2)=C1c1ccccc1`: more than 100 µM.
Turning to `COc1cccc(C2=C(OCCN3CCOCC3)COC2=O)c1`, the half-inhibitory concentration (IC50) came out at 37.5 µM.
In turn, `CCCCNCCOC1=C(c2ccccc2)C(=O)OC1` registered an IC50 of 71.9 µM.
The compound `O=C1OCC(OCCNC2CCCCC2)=C1c1ccccc1` gave a half-maximal inhibitory concentration (IC50) of 87.4 µM. The IC50 values of the last two compounds are within 1.5-fold of each other.
`COc1ccc(C2=C(OCCN3CCOCC3)COC2=O)cc1` yielded a 50% inhibitory concentration (IC50) of 32.8 µM.
`O=C1OCC(OCCN2CCOCC2)=C1c1ccccc1`: 6.2 µM corresponded to half-maximal inhibition (IC50). Compared with the last compound, the IC50 is about 5.3-fold lower.
As to `O=C1OCC(OCCN2CCCC2)=C1c1ccccc1`, the half-maximal inhibitory concentration (IC50) was determined as 35.5 µM.

In another test the test system is Bacillus subtilis. The test can be described thus: Antibacterial activity against Bacillus subtilis ATCC 6633 after 24 hrs by MTT colorimetric method. Format: functional. The conditions noted are these: ATCC 6633, 24 h.
The compound `O=C1OCC(OCCN2CCOCC2)=C1c1cccc(O)c1` returned an MIC50 of 47.4 µg/mL (≈ 155 µM).
For the compound `O=C1OCC(OCCN2CCOCC2)=C1c1ccc(O)cc1`, the MIC50 amounted to 2.1 µg/mL (≈ 6.88 µM).
For `O=C1OCC(OCCN2CCOCC2)=C1c1ccc(Cl)cc1`, the MIC50 turned out to be 8.6 µg/mL (≈ 26.6 µM).
Take `O=C1OCC(OCCN2CCOCC2)=C1c1ccc(Br)cc1`: the MIC50 came to 15.8 µg/mL (≈ 42.9 µM).
Still for that read-out and setting: next, `CN1CCN(CCOC2=C(c3ccccc3)C(=O)OC2)CC1`: more than 50 µg/mL; `NC[C@H]1O[C@H](O[C@H]2[C@H](O)[C@@H](O[C@H]3O[C@H](CO)[C@@H](O)[C@H](N)[C@H]3O)[C@H](N)C[C@@H]2N)[C@H](O)[C@@H](O)[C@@H]1O` [KANAMYCIN]: 0.48 µg/mL (≈ 0.991 µM); `CCCNCCOC1=C(c2ccccc2)C(=O)OC1`: more than 50 µg/mL.
`O=C1OCC(OCCN2CCOCC2)=C1c1cccc(Br)c1` registered an MIC50 of more than 50 µg/mL.
`COc1cccc(C2=C(OCCN3CCOCC3)COC2=O)c1`: the MIC50 was more than 50 µg/mL.
Same read-out and setting: as for `O=C1OCC(OCCN2CCOCC2)=C1c1ccccc1`, the figure is 47.4 µg/mL (≈ 164 µM).

A further test relates to Staphylococcus aureus. The test can be described thus: Antibacterial activity against Staphylococcus aureus ATCC 25923 after 24 hrs by MTT colorimetric method. Particulars: ATCC 25923, 24 h. Format: functional. For orientation: Formazan colour is commonly taken as a measure of viable cells.
In turn, `O=C1OCC(OCCN2CCOCC2)=C1c1cccc(O)c1` yielded an MIC50 of 34.3 µg/mL (≈ 112 µM).
In the case of `O=C1OCC(OCCN2CCOCC2)=C1c1ccc(O)cc1`, the MIC50 was 0.23 µg/mL (≈ 0.753 µM).
For `O=C1OCC(OCCN2CCOCC2)=C1c1ccc(Cl)cc1`, the MIC50 was 1.3 µg/mL (≈ 4.02 µM).
Take `O=C1OCC(OCCN2CCOCC2)=C1c1ccc(Br)cc1`: the MIC50 was determined as 3 µg/mL (≈ 8.15 µM).
Regarding `CN1CCN(CCOC2=C(c3ccccc3)C(=O)OC2)CC1`, the MIC50 worked out at 16.5 µg/mL (≈ 54.6 µM).
Same read-out and setting: next, `NC[C@H]1O[C@H](O[C@H]2[C@H](O)[C@@H](O[C@H]3O[C@H](CO)[C@@H](O)[C@H](N)[C@H]3O)[C@H](N)C[C@@H]2N)[C@H](O)[C@@H](O)[C@@H]1O` [KANAMYCIN]: 1.2 µg/mL (≈ 2.48 µM); `CCCNCCOC1=C(c2ccccc2)C(=O)OC1`: 34.3 µg/mL (≈ 131 µM).
`O=C1OCC(OCCN2CCOCC2)=C1c1cccc(Br)c1` yielded an MIC50 of 25.5 µg/mL (≈ 69.3 µM).
Still for that read-out and setting: next, `COc1cccc(C2=C(OCCN3CCOCC3)COC2=O)c1`: 40.8 µg/mL (≈ 128 µM); `O=C1OCC(OCCN2CCOCC2)=C1c1ccccc1`: 10.4 µg/mL (≈ 35.9 µM).

The subject of another test is Candida albicans. The test can be described thus: Antibacterial activity against Candida albicans ATCC 10231 after 48 hrs by MTT colorimetric method. Format: functional. The conditions noted are these: ATCC 10231, 48 h.
As to `O=C1OCC(OCCN2CCOCC2)=C1c1cccc(O)c1`, the MIC50 stood at 47.2 µg/mL (≈ 155 µM).
The compound `CC(=O)N1CCN(c2ccc(OCC3COC(Cn4ccnc4)(c4ccc(Cl)cc4Cl)O3)cc2)CC1` (configuration not stated) [KETOCONAZOLE] registered an MIC50 of 3.8 µg/mL (≈ 7.15 µM).
In turn, `O=C1OCC(OCCN2CCOCC2)=C1c1ccc(O)cc1` showed an MIC50 of 1.1 µg/mL (≈ 3.6 µM).
The compound `O=C1OCC(OCCN2CCOCC2)=C1c1ccc(Cl)cc1` came in with an MIC50 of 2.9 µg/mL (≈ 8.96 µM).
Consider `O=C1OCC(OCCN2CCOCC2)=C1c1ccc(Br)cc1`, for which the MIC50 came to 12.7 µg/mL (≈ 34.5 µM).
On the same count and under the same terms, as for `CN1CCN(CCOC2=C(c3ccccc3)C(=O)OC2)CC1`, the figure is more than 50 µg/mL.
In turn, `CCCNCCOC1=C(c2ccccc2)C(=O)OC1` came in with an MIC50 of more than 50 µg/mL.
For the compound `O=C1OCC(OCCN2CCOCC2)=C1c1cccc(Br)c1`, the MIC50 is more than 50 µg/mL.
For the compound `COc1cccc(C2=C(OCCN3CCOCC3)COC2=O)c1`, the MIC50 is more than 50 µg/mL.
Take `O=C1OCC(OCCN2CCOCC2)=C1c1ccccc1`: the MIC50 amounted to 34.2 µg/mL (≈ 118 µM).

In another test the test system is Escherichia coli. The test can be described thus: Antibacterial activity against Escherichia coli ATCC 35218 after 24 hrs by MTT colorimetric method. Format: functional. Particulars: ATCC 35218, 24 h.
Compound `O=C1OCC(OCCN2CCOCC2)=C1c1cccc(O)c1` gave an MIC50 of more than 50 µg/mL.
`O=C1OCC(OCCN2CCOCC2)=C1c1ccc(O)cc1`: the MIC50 is more than 50 µg/mL.
For `O=C1OCC(OCCN2CCOCC2)=C1c1ccc(Cl)cc1`, the MIC50 is more than 50 µg/mL.
Turning to `CC1(C)S[C@@H]2[C@H](NC(=O)Cc3ccccc3)C(=O)N2[C@H]1C(=O)O` [PENICILLIN G], the MIC50 turned out to be 2.7 µg/mL (≈ 8.07 µM).
`O=C1OCC(OCCN2CCOCC2)=C1c1ccc(Br)cc1` had an MIC50 of more than 50 µg/mL.
Same read-out and setting: next, `CN1CCN(CCOC2=C(c3ccccc3)C(=O)OC2)CC1`: more than 50 µg/mL.
Turning to `CCCNCCOC1=C(c2ccccc2)C(=O)OC1`, the MIC50 is more than 50 µg/mL.
`O=C1OCC(OCCN2CCOCC2)=C1c1cccc(Br)c1` had an MIC50 of more than 50 µg/mL.
Compound `COc1cccc(C2=C(OCCN3CCOCC3)COC2=O)c1` showed an MIC50 of more than 50 µg/mL.
With `O=C1OCC(OCCN2CCOCC2)=C1c1ccccc1`, the MIC50 was more than 50 µg/mL.
